Usually IC50 stands for the midpoint of a concentration-inhibition curve.

Our source for the IC50 values is ChEMBL document CHEMBL1154820, “Synthesis, characterization and structure-activity relationship of novel N-phosphorylated E,E-3,5-bis(thienylidene)piperid-4-ones” (Eur J Med Chem, 2010).

Structures are written as SMILES.

Assay [1] can be described thus: Cytotoxicity against human Caov3 cells after 72 hrs by MTT assay. It counts as functional, cell-based, Caov-3. Put shortly:
(§1)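 Cells kept in RPMI-1640 with 10% FBS, 2 mM L-glutamine and gentamicin; seeded at 1×10⁴ cells/well, attached overnight at 37 °C, 5% CO₂. Compounds dissolved in DMSO, diluted into FBS-free medium, tested at […], 10⁻⁵, 10⁻⁶, 10⁻⁷ M in triplicate for 72 h. MTT (5 mg/ml) added for 3 h at 37 °C, formazan dissolved in DMSO, OD read at 590 nm; viability loss versus untreated controls, IC50 read graphically; melphalan as positive control.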

The next assay relates to SK-OV-3. Description: Cytotoxicity against human Scov3 cells after 72 hrs by MTT assay. It counts as functional, cell-based. Put shortly:
as §1

Another assay relates to A549. The assay is described as follows: Cytotoxicity against human A549 cells after 72 hrs by MTT assay. Type of assay: functional, cell-based. Put shortly:
as §1
For orientation: Formazan colour is commonly taken as a measure of viable cells.

The mark [2] stands for this setting: Homo sapiens, Caov-3, 72 h, read-out: IC50.
[3] abbreviates: Homo sapiens, SK-OV-3, 72 h, read-out: IC50.
[4] abbreviates: Homo sapiens, A549, 72 h, read-out: IC50.

Regarding `N[C@@H](Cc1ccc(N(CCCl)CCCl)cc1)C(=O)O` [MELPHALAN], the concentration for half-maximal inhibition (IC50) in assay [1] (setting [2]) was 50 µM.

On to `CN1C/C(=C\c2cccs2)C(=O)/C(=C/c2cccs2)C1`, for which the 50% inhibitory concentration (IC50) in the assay on SK-OV-3 (setting [3]) was 85 µM; in the assay on A549 (setting [4]), 80 µM; in assay [1] (caov-3), “Non-toxic”.

Take `CCOP(=O)(CN1C/C(=C\c2cccs2)C(=O)/C(=C/c2cccs2)C1)OCC`: the half-maximal inhibitory concentration (IC50) in the assay on SK-OV-3 (setting [3]) came out at 38 µM; in the assay with A549 (setting [4]), 15 µM; in assay [1] (setting [2]) it was 20 µM.

For `CN1C/C(=C/c2cccs2)C(=O)/C(=C/c2cccs2)C1`, the IC50 result (in the assay on SK-OV-3 (sk-ov-3); with A549 (a549); in assay [1] (caov-3)) was “Non-toxic” each time.

`CCOP(=O)(CCCN1C/C(=C\c2cccs2)C(=O)/C(=C/c2cccs2)C1)OCC`: the concentration for half-maximal inhibition (IC50) stood at 40 µM with SK-OV-3 (setting [3]), 30 µM with A549 (setting [4]) and 40 µM in assay [1] (setting [2]).

As for `CCOP(=O)(CCN1C/C(=C\c2cccs2)C(=O)/C(=C/c2cccs2)C1)OCC`, the IC50 came out at 64 µM in the assay on SK-OV-3 (setting [3]), 35 µM in the assay with A549 (setting [4]) and 70 µM in assay [1] (setting [2]).

For the compound `CCOP(=O)(OCC)N1C/C(=C\c2cccs2)C(=O)/C(=C/c2cccs2)C1`, the figures for the IC50 (in the assay with SK-OV-3 (setting [3]); in the assay with A549 (setting [4]); in assay [1] (setting [2])) were 30 µM, 27 µM and 26 µM, respectively.

For `O=C1/C(=C/c2cccs2)CN(P(=O)(Oc2ccccc2)Oc2ccccc2)C/C1=C\c1cccs1`, the values for the IC50 (with SK-OV-3 (setting [3]); in the assay with A549 (setting [4]); in assay [1] (setting [2])) were 60 µM, 35 µM and 44 µM, respectively.

Turning to `O=C1/C(=C/c2cccs2)CNC/C1=C\c1cccs1`, the half-inhibitory concentration (IC50) entry (in the assay on SK-OV-3 (sk-ov-3); in the assay with A549 (a549); in assay [1] (caov-3)) was “Non-toxic” throughout.
